Experiments:
[1] = Turnover in rat liver microsomes; assay type: ADME, Microsome
Outline: (§1)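 Rat liver microsomes (0.331 mg/mL protein) with 10 µM compound, 1 mM UDP-GA and 1 mM NADPH in KH2PO4 buffer, pH 7.4, at 37 °C. Sampled at 0-30 min (n = 3), stopped with MeCN. Rate was taken from parent disappearance by LC-MS.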

Glucagon receptor [2] = target: Glucagon receptor (Homo sapiens, UniProt P47871); experiment: In vitro binding affinity for recombinant human glucagon receptor (hGGR) in BHK cells; assay type: cell-based
Sequence of Glucagon receptor (Homo sapiens, UniProt P47871) (P47871 whole entry): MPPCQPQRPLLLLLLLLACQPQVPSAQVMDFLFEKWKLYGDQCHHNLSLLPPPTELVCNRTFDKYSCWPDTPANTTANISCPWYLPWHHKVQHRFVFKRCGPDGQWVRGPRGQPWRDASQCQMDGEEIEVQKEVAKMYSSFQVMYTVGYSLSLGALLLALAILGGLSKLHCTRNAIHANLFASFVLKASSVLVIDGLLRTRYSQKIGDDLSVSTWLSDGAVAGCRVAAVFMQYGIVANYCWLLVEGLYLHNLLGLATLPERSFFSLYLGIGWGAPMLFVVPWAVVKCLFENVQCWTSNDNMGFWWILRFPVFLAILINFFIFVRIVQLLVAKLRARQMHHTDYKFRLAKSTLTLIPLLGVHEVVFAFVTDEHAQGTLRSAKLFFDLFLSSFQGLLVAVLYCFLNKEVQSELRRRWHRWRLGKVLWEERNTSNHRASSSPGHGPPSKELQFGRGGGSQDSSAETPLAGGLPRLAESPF
Outline: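 Membranes (4 µg) from BHK cells expressing the cloned human glucagon receptor. Compounds were diluted in DMSO, and a glucagon standard curve was run. IC50 given as mean ± SD, n = 3.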

Rattus norvegicus [3] = species on record: Rattus norvegicus; experiment: In vitro metabolic turnover in rat liver microsomes was determined; assay type: functional; details: Microsome; outline: as §1
[4] = tmax after peroral administration (2 mg/kg) in dog was determined; range 30-45; assay type: ADME, organism-based, Canis lupus familiaris; details: in vivo, po
Outline: (§2)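 Four purpose-bred male beagle dogs, 11-19 kg, 15-18 months old. Dosed 0.5 mg/kg intravenously, or 2.0 mg/kg perorally by gavage using the same dosing solution as the iv dose. Blood was sampled at set times from predose to 4 h postdose and assayed by LC-MS-MS. PK parameters were derived by noncompartmental analysis; half-lives are given as harmonic means.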

Glucagon receptor [5] = target: Glucagon receptor (Rattus norvegicus, UniProt P30082); experiment: (§3) In vitro binding affinity towards rat glucagon receptor
Sequence of Glucagon receptor (Rattus norvegicus, UniProt P30082) (P30082 whole entry): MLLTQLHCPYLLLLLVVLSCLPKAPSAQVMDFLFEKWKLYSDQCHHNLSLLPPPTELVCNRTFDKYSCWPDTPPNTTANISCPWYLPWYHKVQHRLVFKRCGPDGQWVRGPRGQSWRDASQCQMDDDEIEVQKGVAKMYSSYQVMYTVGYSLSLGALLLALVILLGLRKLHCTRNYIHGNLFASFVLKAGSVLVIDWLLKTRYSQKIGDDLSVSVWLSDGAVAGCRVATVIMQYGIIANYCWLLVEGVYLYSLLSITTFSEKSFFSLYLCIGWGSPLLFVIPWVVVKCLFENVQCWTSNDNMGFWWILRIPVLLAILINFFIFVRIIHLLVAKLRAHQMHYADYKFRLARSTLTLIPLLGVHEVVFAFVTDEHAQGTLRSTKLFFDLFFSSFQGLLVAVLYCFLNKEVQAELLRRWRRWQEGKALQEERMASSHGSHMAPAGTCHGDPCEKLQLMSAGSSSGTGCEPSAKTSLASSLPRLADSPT

[6] = Oral bioavailability in dog; assay type: ADME, organism-based, Canis lupus familiaris; details: in vivo; outline: as §2
[7] = tmax in dog was determined; range 30-45; details: in vivo
[8] = Half life period after intravenous administration (0.5 mg/kg) in dog was determined; assay type: ADME, organism-based, Canis lupus familiaris; details: in vivo; outline: as §2
Rattus norvegicus [9] = species on record: Rattus norvegicus; experiment: Inhibitory activity against glucogon-stimulated glucose production from isolated primary rat hepatocytes; assay type: functional; details: hepatocyte
Outline: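 Hepatocytes came from fed male Sprague-Dawley rats by two-step perfusion and were glycogen-loaded with 15 mM glucose and 10 nM insulin for 24 h. Cells were then given compound (0-1000 nM) plus 0.5 nM glucagon for 70 min in HEPES/bicarbonate buffer with 0.1% HSA, pH 7.4, 37 °C. Released glucose and glycogen were measured. Ki came from Schild analysis; mean ± SEM of four hepatocyte preparations.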

[10] = target: Glucagon receptor (Rattus norvegicus) (UniProt P30082); experiment: as §3
Sequence of Glucagon receptor (Rattus norvegicus) (P30082 whole entry): as above

Structure (SMILES)	Metabolism [1] [pmol/min/mg]	IC50 (Glucagon receptor [2]) [nM]	also measured
O=C(N/N=C/c1ccc(CO)c2ccccc12)c1ccc(O)c(F)c1	89	29.4	–
CN1CCN(C(=O)Cc2ccc(/C=N/NC(=O)c3ccc(O)c(Cl)c3)c3ccccc23)CC1	283	268	–
CC(C)(C)C(=O)Nc1ccc(/C=N/NC(=O)c2ccc(O)c(Cl)c2)c2ccccc12	45	33	–
O=C(N/N=C/c1ccc(CO)c2ccccc12)c1ccc(O)c(Cl)c1Cl	–	53.8	Metabolism (pM min-1 mg-1) (Rattus norvegicus [3]): 103
COc1cc(/C=N/NC(=O)c2ccc(O)c(Cl)c2)ccc1NC(=O)Cc1csc2ccccc12	74	63.2	–
CCN(CC)C(=O)COc1ccc(/C=N/NC(=O)c2ccc(O)c(Cl)c2)c2ccccc12	302	49.7	–
COc1cc(OCCN2CCc3ccccc3C2)ccc1/C=N/NC(=O)c1ccc(O)c(Cl)c1	322	120	–
CN(C)CCN(Cc1ccccc1)C(=O)Cc1ccc(/C=N/NC(=O)c2ccc(O)c(C#N)c2)c2ccccc12	240	10.4	–

Continued by falling IC50 (Glucagon receptor [2]), values first:

Metabolism [1] [pmol/min/mg]	IC50 (Glucagon receptor [2]) [nM]	Structure (SMILES)	also measured
167	27.7	O=C(N/N=C/c1ccc(OCCNCc2ccc(OC(F)(F)F)cc2)c2ccccc12)c1ccc(O)c(Cl)c1	–
190	27.5	O=C(N/N=C/c1cccc2c1ccn2Cc1ccc(Cl)c(Cl)c1)c1ccc(O)c(Cl)c1	–
59	22.3	N#Cc1cc(C(=O)N/N=C/c2cccc3c2ccn3Cc2ccc(C(F)(F)F)cc2)ccc1O	–
250	19.7	O=C(N/N=C/c1ccc(OCCNCCc2ccc(Br)cc2)c2ccccc12)c1ccc(O)c(Cl)c1	–
254	13.8	O=C(N/N=C/c1ccc(OCC(=O)N2CCc3ccccc3C2)c2ccccc12)c1ccc(O)c(Cl)c1	–
14	6.8	O=C(N/N=C/c1ccc(CS(=O)(=O)Cc2ccc(OC(F)(F)F)cc2)c2ccccc12)c1ccc(O)c(Cl)c1	–
105	5.3	Cc1cc(C)c(C)c(Cn2ccc3c(/C=N/NC(=O)c4ccc(O)c(Cl)c4)cccc32)c1C	–
53	4.9	N#Cc1cc(C(=O)N/N=C/c2ccc(C(=O)N3CCN(Cc4ccc(Cl)cc4)CC3)c3ccccc23)ccc1O	–
250	2.8	N#Cc1cc(C(=O)N/N=C/c2ccc(N(C(=O)C3CCCC3)C(=O)C3CCCC3)c3ccccc23)ccc1O	–
34	2.3	Cc1cc(C)c(C)c(Cn2ccc3c(/C=N/NC(=O)c4ccc(O)c(C#N)c4)cccc32)c1C	Tmax [4]: 30 min; IC50 (Glucagon receptor [5]): 0.43 nM; bioavailability [6]: 15%; Tmax [7]: 30 min; half-life [8]: 66.6 min; Ki (Rattus norvegicus [9]): 14 nM; Kb [10]: 0.38 nM
